Screening results deposited in PubChem by several laboratories.
Compounds with a hit are over-represented: about 1.1% of the library has one in this group of screens.
GC-B act: GC-B (human) receptor activation; P20594; activation, % at 10 µM; HEK293-GC-B cells, CNP EC30, cGMP TR-FRET; 0% at EC30 CNP, 100% saturating CNP; 0.11% of 370,000 active;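 active means activation at 10 µM reaching about 35% in either raw or pattern-adjusted values, limit read from the data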
TbMetRS inhib: blocks T. brucei methionyl-tRNA synthetase activity; purified T. brucei MetRS, ATP depletion, Kinase-Glo luminescence; inhibition, % at 11.9 µM; 0.4% of 360,000 active;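 active means inhibition above a per-plate cutoff of the control wells' mean inhibition plus 3 SD, cut at about 5.5% in these data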;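 further: 0% = DMSO wells median and 100% = median of wells with control inhibitor compound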
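System: purified T. brucei MetRS enzyme / Detection: Kinase-Glo luciferase luminescence reporting remaining unconsumed ATP / Medium: HEPES buffer with MgCl2, KCl, DTT, spermine, BSA, pyrophosphatase / Replication: singlicate, one well per compound / Evaluation: percent inhibition relative to median high and low control wells / Schedule: 2 h aminoacylation at 25 °C after 15 min preincubation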
MT1-MMP act inh: blocks activation of human MT1-MMP; HT1080 RFP-PRO-GFP cells, GFP/RFP ratio fluorescence, overnight; percent of plate control window, DMSO zero; GFP/RFP ratio change, % at 20 µM; 0.061% of 360,000 active;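 active means GFP/RFP ratio change of at least 30% with cell ATP level not reduced by more than half and red fluorescence within 50% of control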
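Assay system: HT1080 RFP-PRO-GFP cells. Benchmarks: DMSO vehicle wells and RFP-L50D-GFP reporter cell wells. Times: overnight cell settling, then overnight compound exposure, 37 °C, 5% CO2. Compound: 20 µM single dose, 1% DMSO. Read-out basis: GFP/RFP fluorescence ratio.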
A1 inh: inhibitors of the anti-apoptotic protein A1, read as caspase activation. caspase activation, % (no concentration beside the values). 0.066% of 330,000 active. MEF A1-2A-BIM cells, Caspase-Glo 3/7 luminescence, 3 h; percent of clofoctol response, vehicle zero;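 active means over half of replicate activation scores above 10%, or exactly half above 10 with the replicate mean above 10; inconclusive means replicate mean below 10 yet half the replicates above 10; inactive means over half of replicates below 10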
SKN-1 block: C. elegans SKN-1 inhibition. C. elegans VP596 Pgst-4::GFP/RFP ratio, acrylamide-induced, 24 h. inhibition, % at 21.8 µM. 0.49% of 360,000 active. AID 624304;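 active means interference check ratio from 0.5 to 1.5 plus GFP to RFP signal ratio inhibition reaching or exceeding a fixed threshold, cut at about 30% in these data, passing the limit was not always enough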
GC-A act: GC-A (human) enzyme activation; HEK293 GC-A cells, cGMP TR-FRET, EC30 ANP; 0% at EC30 ANP, 100% saturating ANP; activation, % at 10 µM; AID 1671463; P16066; 0.14% of 370,000 active; in the data active means activation above about 40%
Tb MetRS conf: Trypanosoma brucei MetRS inhibition confirmed | shares compounds with TbMetRS inhib | T. brucei MetRS enzyme, luminescence (ATP depletion) | inhibition, % at 11.9 µM | 93% of 1,400 active; in the data active means inhibition above about 7%
Jurkat cytotox: kills Jurkat cells in T. brucei MetRS counterscreen | 12% of 1,400 active | Jurkat cells viability, ATP luminescence | inhibition, % at 8.3 µM | shares compounds with TbMetRS inhib | AID 624413; in the data active means inhibition above about 15%;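 further: 0% = vehicle and 100% = reference inhibitor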
Tb MetRS inh FP: orthogonal test for Trypanosoma brucei MetRS inhibitors | 44% of 1,400 active | inhibition, % at 11.9 µM | purified T. brucei MetRS, fluorescence polarization | shares compounds with TbMetRS inhib; in the data active means inhibition above about 17%;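 further: 0% = vehicle wells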
* = called active by the depositor; u = inconclusive; x = not tested or not shown.

SMILES	GC-B act	TbMetRS inhib	MT1-MMP act inh	A1 inh	SKN-1 block	GC-A act	Tb MetRS conf	Jurkat cytotox	Tb MetRS inh FP
O=C(CCCNC(=O)c1ccc(Cl)cc1)Nc1ccc(Br)cc1	-5	9.1*	2	1	2	-7	60*	6	43*
Fc1ccc2[nH]c3c(NCCN4CCOCC4)ncnc3c2c1	x	27*	8	0	-18	x	47*	14	20*
Clc1ccc2[nH]c3c(NCCN4CCOCC4)ncnc3c2c1	0	42*	9	0	13	5	62*	3	26*
CC(=O)NCCc1nc2ccccc2[nH]1	1	0	2	0	-6	27	x	x	x
COc1ccc(/C(C)=N\NC(=O)c2ccco2)cc1	-3	x	x	x	x	2	x	x	x
Clc1ccc(OCCSCc2nc3ccccc3[nH]2)cc1	-6	58*	-5	0	24	4	73*	5	48*
Cc1ccc2nc(SCC(=O)NC3CCS(=O)(=O)C3)[nH]c2c1 (stereo not drawn)	-2	9.7*	-2	-1	14	4	37*	-9	14
CCOC(=O)Cc1nnc(NC(=O)Nc2ccccc2)s1	-10	16*	2	0	-8	0	23*	8	15
CCCc1cc(=O)[nH]c(SCC(=O)Nc2nc(-c3ccccc3)cs2)n1	3	0	-2	1	4	-2	x	x	x
COc1ccc(N2C(=O)CC(Sc3nnnn3-c3ccc(F)cc3)C2=O)cc1 (stereo not drawn)	4	-1	1	1	9	12	x	x	x
OC(c1ccc(Cl)c(Cl)c1)c1ncc(-c2ccc(Cl)cc2)[nH]1 (stereo not drawn)	-2	51*	9	x	18	-5	86*	-2	66*
CCOC(=O)CC[C@@]1(C(=O)OCC)C[C@@H](CC(=O)N2CCOCC2)C(=O)N2CCCC=C21	-3	x	x	x	x	2	x	x	x
NS(=O)(=O)c1ccc(NC(=O)c2c(F)cccc2Cl)cc1	-1	7.9*	1	1	5	1	4	-4	1
CCN(C(=O)CSc1nc2ccc(Cl)cc2[nH]1)C1CCS(=O)(=O)C1 (stereo not drawn)	0	5.7*	1	0	-7	1	23*	-5	6
COC[C@H]1CCCN1c1cccc2c1S(=O)(=O)N(C1CC1)CCCO2	0	x	x	x	x	1	x	x	x
Cc1ccc(N=C2NC(=O)/C(=C\c3cccs3)S2)cc1C	2	0	-6	1	30	3	x	x	x
C[C@H](O)[C@@H]1CN2CCc3c([nH]c4ccccc34)[C@@H]2C[C@@H]1N(C)C(=O)Nc1ccccc1	-4	2	-4	x	9	0	x	x	x
O=C(COc1nsnc1N1CCOCC1)Nc1ccc(Cl)cc1	-2	11*	4	1	2	0	23*	-10	7
C[C@@H](NC(=O)c1ncn2c1c(=O)[nH]c1cccnc12)c1ccccc1	-4	-1	2	x	9	14	x	x	x
O=[N+]([O-])c1ccc2nc(COCc3nc4ccccc4[nH]3)[nH]c2c1	-1	x	x	x	x	2	x	x	x
Cc1nc2ccc(S(=O)(=O)NCC(=O)N(C)Cc3ccccc3Cl)cc2s1	-9	x	x	x	x	0	x	x	x
Cc1ccc(SCc2nc3ccccc3[nH]2)cc1	25	4	-4	0	4	5	x	x	x
CC(C)[C@H](N)C(=O)N1CCC[C@@H]1C(=O)N1CCC2CCN(S(=O)(=O)c3ccccc3)CC21 (stereo partly drawn)	6	x	x	x	x	5	x	x	x
CC(C)(Oc1ccc(Cl)cc1)C(=O)OCc1nc2ccsc2c(=O)[nH]1	-1	20*	1	0	-6	-2	64*	3	38*
COCC(=O)N(Cc1cc2cc(C)ccc2[nH]c1=O)c1cccc(C)c1C	-18	5.6*	-3	-1	21	-25	12*	-2	-1
SMILES	GC-B act	TbMetRS inhib	MT1-MMP act inh	A1 inh	SKN-1 block	GC-A act	Tb MetRS conf	Jurkat cytotox	Tb MetRS inh FP
c1ccc(C2CCC3(CC2)CCC3NCc2cccs2)cc1 (stereo not drawn)	-6	x	x	x	x	-6	x	x	x
Cc1ccc(S(=O)(=O)N2CCN(Cc3nc4ccccc4[nH]3)CC2)cc1C	-9	5.8*	1	0	-17	-8	17*	0	5
C[C@H]1C2CC(OC(=O)Nc3cccc(F)c3)C(C2)[C@H]2CCCCN21 (stereo partly drawn)	-2	x	x	x	x	2	x	x	x
Nc1ccccc1SCc1csc(-c2ccc(Cl)cc2)n1	-10	0	-2	-2	6	-12	x	x	x
S=C(Nc1ccccc1)Nc1nc2ccccc2n1CCOc1ccccc1	1	18*	9	0	41*	1	5	0	3
NS(=O)(=O)c1ccc(NC(=O)c2c(Cl)cccc2Cl)cc1	1	0	0	0	7	0	x	x	x
CCC[C@H]1[C@@H](NS(=O)(=O)c2ccccc2[N+](=O)[O-])CC[C@@]23CCCN2C(=O)CCC[C@@H]13	-11	x	x	x	x	-5	x	x	x
CSC[C@H]1CN(Cc2ccccc2)C(=O)[C@@H]1CC(=O)Nc1ccc(Br)cc1	-4	17*	4	x	5	2	30*	0	11
CCOC(=O)CN(C(=O)CSc1nnc2c(n1)[nH]c1ccccc12)c1ccccc1	3	1	1	0	-7	-4	x	x	x
N#CC1=C(N)Oc2cc(N)ccc2C1c1ccsc1 (stereo not drawn)	5	0	-1	0	-3	2	x	x	x
COc1ccc(NC(=O)C(CCCCNC(=O)OC(C)(C)C)NC2(C(=O)NCCc3c[nH]c4ccccc34)CCCCC2)cc1 (stereo not drawn)	-3	x	x	x	x	-4	x	x	x
CCCN(CCC)C(=O)c1cc2c(=O)[nH]c3ccc(C)cc3c2s1	8	0	-5	0	-15	11	x	x	x
COc1ccc(OCCCC(=O)NCCc2nc3ccccc3[nH]2)cc1	-3	48*	-8	0	-7	-4	70*	-3	32*
O=C(CCCn1c(=S)[nH]c2cc3c(cc2c1=O)OCO3)N1CCN(c2ccc(Cl)cc2)CC1	-2	8.3*	-2	1	21	2	70*	2	35*
